Reference: ChEMBL document CHEMBL2040734, “Benzothiazoles: search for anticancer agents” (2012)

Tests used:
Type in all cases: functional
SK-OV-3 = experiment: Cytotoxicity against human SKOV3 cells assessed as cell growth at 0.01 uM after 48 hrs by sulforhodamine B assay; conditions: SK-OV-3, 48 h, read-out: Activity
MDA-MB-468 [1] = experiment: Cytotoxicity against human MDA-MB-468 cells assessed as cell growth at 0.01 uM after 48 hrs by sulforhodamine B assay; conditions: MDA-MB-468, 48 h, read-out: Activity
SF-268 = experiment: Cytotoxicity against human SF268 cells assessed as cell growth at 0.1 uM after 48 hrs by sulforhodamine B assay; conditions: SF-268, 48 h, read-out: Activity
A498 [2] = experiment: Cytotoxicity against human A498 cells assessed as cell growth at 0.1 uM after 48 hrs by sulforhodamine B assay; conditions: A498, 48 h, read-out: Activity
Outline: (§1)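 NCI-60 five-dose screen. Cells were grown in RPMI 1640 with 5% FBS and 2 mM L-glutamine and preincubated 24 h. Compound (DMSO stock) was tested at 0.01, 0.1, 1, 10 and 100 µM for 48 h at 37 °C. Cells were fixed in situ with cold TCA (final 10%) and stained with 0.4% SRB. A515 was read, and percent growth was calculated against time-zero and control plates.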

CAKI-1 [3] = experiment: Cytotoxicity against human Caki1 cells assessed as cell growth at 0.1 uM after 48 hrs by sulforhodamine B assay; conditions: CAKI-1, 48 h, read-out: Activity; outline: as §1
KM12 = experiment: Cytotoxicity against human KM12 cells assessed as cell growth at 100 uM after 48 hrs by sulforhodamine B assay; conditions: KM12, 48 h, read-out: Activity
Malme-3M [4] = experiment: Cytotoxicity against human MALME-3M cells assessed as cell growth at 100 uM after 48 hrs by sulforhodamine B assay; conditions: read-out: Activity
[5] = Cytotoxicity against human Hs 578T cells assessed as cell growth at 0.1 uM after 48 hrs by sulforhodamine B assay; conditions: read-out: Activity
Outline: (§2)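 Five-dose NCI panel run at 0.01, 0.1, 1, 10 and 100 µM. Cells were in RPMI 1640 with 5% FBS and 2 mM L-glutamine, seeded at 5000–40,000 cells/well and pre-incubated 24 h. Drug was diluted from a DMSO stock into medium with 50 µg/ml gentamicin. Exposure was 48 h at 37 °C, 5% CO2. Cells were fixed with cold TCA and stained with 0.4% SRB, read at 515 nm. Percent growth came from time-zero, control and test absorbances.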

A549 [6] = experiment: Cytotoxicity against human A549 cells assessed as cell growth at 1 uM after 48 hrs by sulforhodamine B assay; conditions: A549, 48 h, read-out: Activity; outline: as §1
HOP-62 = experiment: Cytotoxicity against human HOP62 cells assessed as cell growth at 1 uM after 48 hrs by sulforhodamine B assay; conditions: HOP-62, 48 h, read-out: Activity; outline: as §2
OVCAR-8 = experiment: Cytotoxicity against human OVCAR8 cells assessed as cell growth at 1 uM after 48 hrs by sulforhodamine B assay; conditions: OVCAR-8, 48 h, read-out: Activity
HT-29 [7] = experiment: Cytotoxicity against human HT-29 cells assessed as cell growth at 10 uM after 48 hrs by sulforhodamine B assay; conditions: HT-29, 48 h, read-out: Activity; outline: as §2
U-251 = experiment: Cytotoxicity against human U251 cells assessed as cell growth at 10 uM after 48 hrs by sulforhodamine B assay; conditions: U-251, 48 h, read-out: Activity
CAKI-1 [8] = experiment: Cytotoxicity against human Caki1 cells assessed as cell growth at 10 uM after 48 hrs by sulforhodamine B assay; conditions: CAKI-1, 48 h, read-out: Activity; outline: as §1
PC-3 = experiment: Cytotoxicity against human PC3 cells assessed as cell growth at 10 uM after 48 hrs by sulforhodamine B assay; conditions: PC-3, 48 h, read-out: Activity
MDA-MB-468 [9] = experiment: Cytotoxicity against human MDA-MB-468 cells assessed as cell growth at 10 uM after 48 hrs by sulforhodamine B assay; conditions: MDA-MB-468, 48 h, read-out: Activity
UACC-257 = experiment: Cytotoxicity against human UACC257 cells assessed as cell growth at 10 '-5 M after 48 hrs by sulforhodamine B assay; conditions: UACC-257, 48 h, read-out: Activity
OVCAR-5 = experiment: Cytotoxicity against human OVCAR5 cells assessed as cell growth at 10 '-5 M after 48 hrs by sulforhodamine B assay; conditions: OVCAR-5, 48 h, read-out: Activity
A549 [10] = experiment: Growth inhibition of human A549 cells after 48 hrs by sulforhodamine B assay; conditions: A549, 48 h
Outline: (§3)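 Cells were in RPMI 1640 with 5% FBS and pre-incubated 24 h. Read-out was TCA fixation, SRB staining and absorbance at 515 nm. GI50 was the concentration where [(Ti−Tz)/(C−Tz)]×100 = 50, taken from log concentration vs % growth curves. It is given as ">" the top concentration when not reached.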

COLO 205 = experiment: Growth inhibition of human COLO205 cells after 48 hrs by sulforhodamine B assay; conditions: COLO 205, 48 h; for CC50: read-out: LC50 (the source's name); outline: as §3
Malme-3M [11] = experiment: Growth inhibition of human MALME-3M cells after 48 hrs by sulforhodamine B assay; conditions: for CC50: read-out: LC50 (the source's name)
Outline: (§4)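 Adherent NCI-60 lines were grown in RPMI 1640 with 5% FBS and 2 mM L-glutamine, plated at 5000–40,000 cells/well and preincubated 24 h. They were then exposed to five concentrations (0.01–100 µM, from a DMSO stock) for 48 h at 37 °C, 5% CO2. Cells were fixed with cold TCA (10% final, 60 min, 4 °C) and stained with 0.4% SRB. Dye was solubilized in 10 mM Tris base and A515 read. GI50 was derived from time-zero, control and treated absorbances.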

M14 = experiment: Growth inhibition of human M14 cells after 48 hrs by sulforhodamine B assay; conditions: M14, 48 h; outline: as §4
SK-MEL-5 = experiment: Growth inhibition of human SK-MEL-5 cells after 48 hrs by sulforhodamine B assay; conditions: SK-MEL-5, 48 h; outline: as §4
UACC-62 = experiment: Growth inhibition of human UACC62 cells after 48 hrs by sulforhodamine B assay; conditions: UACC-62, 48 h; for CC50: read-out: LC50 (the source's name); outline: as §4
OVCAR-3 = experiment: Growth inhibition of human OVCAR3 cells after 48 hrs by sulforhodamine B assay; conditions: OVCAR-3, 48 h; for CC50: read-out: LC50 (the source's name); outline: as §4
A498 [12] = experiment: Growth inhibition of human A498 cells after 48 hrs by sulforhodamine B assay; conditions: A498, 48 h; for CC50: read-out: LC50 (the source's name)
Outline: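 A498 adherent renal cells, plated in RPMI 1640 with 5% FBS and 2 mM L-glutamine, were preincubated for 24 h and then exposed for 48 h at 37 °C to 0.01–100 µM. Fixation was 10% TCA (final) for 60 min at 4 °C, then SRB staining and absorbance at 515 nm. GI50 was derived from (Ti−Tz)/(C−Tz)×100 = 50, using time-zero plates.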

HT-29 [13] = experiment: Cytotoxicity against human HT-29 cells assessed as cell growth at 0.01 uM after 48 hrs by sulforhodamine B assay; conditions: HT-29, 48 h, read-out: Activity; outline: as §2

Cc1ccc2nc(Nc3c(C)cccc3C)sc2c1
growth at 0.01 µM (SK-OV-3): 101%
growth at 0.01 µM (MDA-MB-468 [1]): 88%
growth at 0.1 µM (SF-268): 100%
growth at 0.1 µM (A498 [2]): 68%
growth at 0.1 µM (CAKI-1 [3]): 83%
growth at 100 µM (KM12): 48%
growth at 100 µM (Malme-3M [4]): 53%
growth at 0.1 µM [5]: 97%
growth at 1 µM (A549 [6]): 83%
growth at 1 µM (HOP-62): 66%
growth at 1 µM (OVCAR-8): 89%
growth at 10 µM (HT-29 [7]): 10%
growth at 10 µM (U-251): 63%
growth at 10 µM (CAKI-1 [8]): 27%
growth at 10 µM (PC-3): 49%
growth at 10 µM (MDA-MB-468 [9]): 9%
growth at 10 µM (UACC-257): 56.1%
growth at 10 µM (OVCAR-5): 65.6%
LC50 (concentration killing 50% of cells) (A549 [10]): > 100 µM
TGI (A549 [10]): > 100 µM
TGI (COLO 205): > 100 µM
CC50 (COLO 205): > 100 µM
TGI (Malme-3M [11]): > 100 µM
CC50 (Malme-3M [11]): > 100 µM
LC50 (M14): > 100 µM
TGI (M14): > 100 µM
LC50 (SK-MEL-5): > 100 µM
TGI (SK-MEL-5): > 100 µM
GI50 (UACC-62): 1.15 µM
TGI (UACC-62): > 100 µM
CC50 (UACC-62): > 100 µM
GI50 (OVCAR-3): > 100 µM
TGI (OVCAR-3): > 100 µM
CC50 (OVCAR-3): > 100 µM
CC50 (A498 [12]): > 100 µM
growth at 0.01 µM (HT-29 [13]): 98%

Clc1cccc(Cl)c1Nc1nc2cccc(Cl)c2s1
growth at 0.01 µM (SK-OV-3): 101%
growth at 0.01 µM (MDA-MB-468 [1]): 89%
growth at 0.1 µM (SF-268): 97%
growth at 0.1 µM (A498 [2]): 67%
growth at 0.1 µM (CAKI-1 [3]): 73%
growth at 100 µM (KM12): -98%
growth at 100 µM (Malme-3M [4]): -84%
growth at 0.1 µM [5]: 81%
growth at 1 µM (A549 [6]): 55%
growth at 1 µM (HOP-62): 67%
growth at 1 µM (OVCAR-8): 58%
growth at 10 µM (HT-29 [7]): -71%
growth at 10 µM (U-251): -84%
growth at 10 µM (CAKI-1 [8]): -90%
growth at 10 µM (PC-3): -68%
growth at 10 µM (MDA-MB-468 [9]): -73%
growth at 10 µM (UACC-257): -33.3%
growth at 10 µM (OVCAR-5): 1.07%
GI50 (A549 [10]): 1.11 µM
LC50 (concentration killing 50% of cells) (A549 [10]): 7.47 µM
TGI (A549 [10]): 2.87 µM
GI50 (COLO 205): 1.4 µM
TGI (COLO 205): 2.81 µM
CC50 (COLO 205): 5.67 µM
GI50 (Malme-3M [11]): 1.03 µM
TGI (Malme-3M [11]): 2.4 µM
CC50 (Malme-3M [11]): 5.6 µM
GI50 (M14): 1.46 µM
LC50 (M14): 7.44 µM
TGI (M14): 3.29 µM
GI50 (SK-MEL-5): 1 µM
LC50 (SK-MEL-5): 4.93 µM
TGI (SK-MEL-5): 2.22 µM
GI50 (UACC-62): 1.01 µM
TGI (UACC-62): 2.37 µM
CC50 (UACC-62): 5.55 µM
GI50 (OVCAR-3): 0.983 µM
TGI (OVCAR-3): 2.2 µM
CC50 (OVCAR-3): 4.86 µM
GI50 (A498 [12]): 0.26 µM
TGI (A498 [12]): 1.62 µM
CC50 (A498 [12]): 4.16 µM
growth at 0.01 µM (HT-29 [13]): 100%
